Holding throughout (type): protein assay
Assay [1] addresses T1, Acetolactate synthase (Zea mays) (UniProt Q41768+Q41769). Description: Inhibition of in vitro ALS activity of Zea mays (maize) at 25 mg/L at 37 degC. An outline of the steps: (§1)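 ALS came from uppermost-expanded leaves of 5-day maize seedlings, using a 50% (NH4)2SO4 pellet. Inhibitor was dried from acetone in the tubes at 0, 0.04, 0.2, 1, 5 and 25 mg L-1. The assay used 30 mM pyruvate, 1 mM MgCl2, 1 mM TPP, 20 μM FAD and 50 mM K-phosphate at pH 7, run for 1 h at 37 °C. It was stopped with H2SO4, decarboxylated for 15 min at 60 °C, developed with creatine/α-naphthol, and read at A520.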

The target of assay [2] is T1, Acetolactate synthase (Zea mays). Put plainly: Inhibition of in vitro ALS activity in first leaf of the plant grew out Zea mays (maize) seedlings measured at 520 OD/ mg of protein/hr at 400 ug/L at 37 degC. An outline of the steps:
(§2)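 Maize seedlings were treated in vivo, once the first leaf emerged, with herbicide in distilled water at 0, 100, 200, 400 and 800 μg L-1. Uppermost-expanded leaves were harvested 24 h later. ALS was extracted, precipitated with 50% (NH4)2SO4 at 4 °C, and assayed with 30 mM pyruvate, TPP and FAD at pH 7 for 1 h at 37 °C. Acetoin was read at A520 and normalised to Coomassie protein.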

Assay [3] shares this target. Put plainly: Inhibition of in vitro ALS activity in first leaf of the plant grew out Zea mays (maize) seedlings measured at 520 OD/ mg of protein/hr at 800 ug/L at 37 degC. An outline of the steps: as §2
For assay [4] the target is unchanged. Put plainly: Inhibition of in vitro ALS activity in first leaf of the plant grew out Zea mays (maize) seedlings measured at 520 OD/ mg of protein/hr at 200 ug/L at 37 degC. An outline of the steps:
as §2

For assay [5] the target is unchanged. Put plainly: Inhibition of in vitro ALS activity of Zea mays (maize) at 200 ug/L at 37 degC. An outline of the steps:
as §1

Assay [6] has the same target. Description: Inhibition of in vitro ALS activity in first leaf of the plant grew out Zea mays (maize) seedlings measured at 520 OD/ mg of protein/hr at 100 ug/L at 37 degC. An outline of the steps: as §2

Calls of active or inactive are those of the source. No cut-off for these calls is given here.

T1 sequence (Q41768 whole entry, looked up): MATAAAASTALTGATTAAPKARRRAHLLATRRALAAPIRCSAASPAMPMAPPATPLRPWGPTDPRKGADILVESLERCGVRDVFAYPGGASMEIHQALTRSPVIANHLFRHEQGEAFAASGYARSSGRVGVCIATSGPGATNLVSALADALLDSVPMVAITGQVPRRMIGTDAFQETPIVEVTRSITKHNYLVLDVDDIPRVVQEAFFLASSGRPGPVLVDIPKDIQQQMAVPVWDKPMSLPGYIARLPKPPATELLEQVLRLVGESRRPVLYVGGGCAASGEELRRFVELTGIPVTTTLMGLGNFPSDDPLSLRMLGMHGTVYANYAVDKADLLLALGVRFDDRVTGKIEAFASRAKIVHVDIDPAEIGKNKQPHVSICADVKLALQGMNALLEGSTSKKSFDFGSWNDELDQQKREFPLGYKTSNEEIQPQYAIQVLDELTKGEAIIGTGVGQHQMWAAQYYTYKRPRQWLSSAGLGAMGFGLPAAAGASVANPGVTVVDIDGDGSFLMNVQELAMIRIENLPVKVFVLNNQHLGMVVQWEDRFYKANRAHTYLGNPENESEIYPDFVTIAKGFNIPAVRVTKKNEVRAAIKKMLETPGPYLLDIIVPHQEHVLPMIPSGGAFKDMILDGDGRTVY
T1 sequence (Q41769 whole entry, looked up): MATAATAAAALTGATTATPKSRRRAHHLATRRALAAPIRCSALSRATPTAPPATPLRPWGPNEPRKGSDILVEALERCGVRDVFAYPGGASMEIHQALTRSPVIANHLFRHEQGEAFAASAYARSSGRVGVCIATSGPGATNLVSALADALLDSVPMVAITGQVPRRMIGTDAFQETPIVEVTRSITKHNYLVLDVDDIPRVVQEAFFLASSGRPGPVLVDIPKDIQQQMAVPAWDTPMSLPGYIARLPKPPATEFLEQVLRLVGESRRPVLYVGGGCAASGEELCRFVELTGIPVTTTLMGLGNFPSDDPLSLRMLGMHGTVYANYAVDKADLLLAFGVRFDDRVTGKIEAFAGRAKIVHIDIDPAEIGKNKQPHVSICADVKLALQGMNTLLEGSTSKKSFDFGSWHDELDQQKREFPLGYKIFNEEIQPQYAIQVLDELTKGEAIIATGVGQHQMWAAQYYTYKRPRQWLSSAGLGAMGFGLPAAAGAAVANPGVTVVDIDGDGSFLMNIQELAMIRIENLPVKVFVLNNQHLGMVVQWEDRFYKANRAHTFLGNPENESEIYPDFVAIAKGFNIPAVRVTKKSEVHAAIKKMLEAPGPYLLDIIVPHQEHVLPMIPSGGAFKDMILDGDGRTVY

For the compound `CCc1cnc(C2=NC(C)(C(C)C)C(=O)N2)c(C(=O)O)c1` (racemic), in assay [1], the inhibition (as a rule, the relative decrease from the control value, in per cent) was “Active”. In addition, the OD in assay [2] came to 2.26 h⁻¹; in assay [3], 1.9 h⁻¹; in assay [4], 4.41 h⁻¹; in assay [6], 7.6 h⁻¹. The same compound came in with an inhibition in assay [5] of 19.8%.

For `CCc1cnc(C2=N[C@@](C)(C(C)C)C(=O)N2)c(C(=O)O)c1`, in assay [1], the inhibition result is “Active”. For the same compound, the OD in assay [2] was 3.18 h⁻¹; in assay [3], 2.06 h⁻¹; in assay [4], 6.34 h⁻¹; in assay [6], 7.96 h⁻¹. The inhibition in assay [5] turned out to be 3.8%.

On to `CCc1cnc(C2=N[C@](C)(C(C)C)C(=O)N2)c(C(=O)O)c1`, for which the inhibition result in assay [1] is “Active”. Besides, the OD amounted to 1.56 h⁻¹ in assay [2], 0.97 h⁻¹ in assay [3], 3.39 h⁻¹ in assay [4] and 7.14 h⁻¹ in assay [6]. In addition, the inhibition in assay [5] came to 28.9%.
